Assay results as given in ChEMBL document CHEMBL1132195, “cycloSal-Pronucleotides of 2',3'-dideoxyadenosine and 2', 3'-dideoxy-2',3'-didehydroadenosine: synthesis and antiviral evaluation of a highly efficient nucleotide delivery system” (J Med Chem, 1999).

Experiments:
[1] = tested on: C3H/3T3; experiment: (§1) Effect of compound against Moloney murine sarcoma virus (MSV)-induced transformation of C3H/3T3 embryo murine fibroblasts; format: functional, cell-based, Mus musculus
Method in brief: (§2)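 C3H/3T3 mouse embryo fibroblasts seeded at 20 000 cells/mL, incubated 24 h, infected with 80 focus-forming units of MSV for 120 min, then given fresh medium with compound dilutions. Transformation scored microscopically after 6 days; EC50 is the concentration giving 50% inhibition of transformation. MCC is the lowest concentration causing microscopically visible morphological alteration of the fibroblast cultures.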

[2] = Partition coefficient (logP); format: physicochemical; details: octanol/water
Method in brief: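 Compound dissolved in 1-octanol, shaken with an equal volume of water for 10 min and phases separated by centrifugation. Each phase analysed by RP-HPLC with UV detection at 260 nm. P calculated from the peak areas of the aqueous and organic phases.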

[3] = tested on: Human immunodeficiency virus 1; experiment: In vitro inhibition of HIV-1 replication in human T-lymphocytic cells (CEM).; format: functional, organism-based
Method in brief: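 CEM cells at 4×10^5 cells/mL infected with HIV-1 or HIV-2 (strain ROD, stocks grown in MT-4 cells) at ~100 CCID50 per mL. Infected cells mixed 1:1 with compound dilutions.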

[4] = Selectivity by CC50 of CEM cells/EC50 of CEM cells against HIV-1; format: functional, CCRF-CEM
[5] = tested on: CCRF-CEM; experiment: In vitro cytotoxic concentration in CEM cells.; format: functional, Homo sapiens
[6] = tested on: Human immunodeficiency virus 2; experiment: In vitro inhibition of HIV-2 replication in human T-lymphocytic cells (CEM).; format: functional, organism-based
Method in brief: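 CEM cells at 4×10^5 cells/mL infected with HIV-1 or HIV-2 (strain ROD, stocks grown in MT-4 cells) at ~100 CCID50 per mL. Infected cells mixed 1:1 with compound dilutions. Giant cell formation recorded microscopically after 4-5 days; EC50 is the 50% effective concentration.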

[7] = tested on: C3H/3T3; experiment: Minimal cytotoxic concentration in C3H/3T3 cells.; format: functional; details: Mus musculus; method in brief: as §2
[8] = Hydrolysis half life in glycine/HCl buffer at the specified pH of 3.0; format: ADME; details: pH 3
Method in brief: (§3)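 Compound diluted from DMSO stock to 0.71 mM final in 24.8 mM buffer at 37 °C, with AZT as internal standard. Buffers: phosphate (Sörensen) pH 7.3; glycine/HCl pH 3.0 or 1.5. Aliquots stopped by freezing and analysed by RP-HPLC at 260 nm. Rate constant taken from the log degradation slope, half-life calculated from it; mean of duplicates.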

[9] = Hydrolysis half life in phosphate buffer at the specified pH of 7.3; format: ADME; details: pH 7.3; method in brief: as §3
[10] = tested on: C3H/3T3; experiment: Minimal cytotoxic concentration required to cause morphological alteration of C3H/3T3 fibroblast culture cells; format: functional; details: Mus musculus; method in brief: as §2
[11] = Selectivity index by CC50 of CEM cells/EC50 of CEM cells against HIV-1; format: functional, CCRF-CEM
[12] = Hydrolysis half life in glycine/HCl buffer at the specified pH of 1.5; format: ADME; details: pH 1.5; method in brief: as §3
[13] = tested on: C3H/3T3; experiment: as §1; format: functional, cell-based; details: Mus musculus; method in brief: as §2

Row | Compound | EC50 ([1]; Mus musculus, C3H/3T3) [nM] | logP ([2]; read-out: logP) | EC50 ([3]; Human immunodeficiency virus 1) [nM] | SI [4] | CC50 ([5]; Homo sapiens, CCRF-CEM) [nM] | EC50 ([6]; Human immunodeficiency virus 2) [nM] | MCC [7] [µM] | half-life [8] [min] | half-life [9] [h] | MCC [10] [µM] | SI [11] | half-life [12] [min] | EC50 [13] [nM] | logP [2] | EC50 ([1]; c3h/3t3) [nM] | EC50 [3] [nM] | CC50 [5] [nM] | EC50 [6] [nM]
1 | Nc1ncnc2c1ncn2[C@H]1CC[C@@H](CO)O1 | 40000 | -0.28 | 4300 | >57 | > 250000 | 4500 | > 50 | – | – | – | – | – | – | – | – | – | – | –
2 | Cc1cccc2c1OP(=O)(OCC1CCC(n3cnc4c(O)ncnc43)O1)OC2 (centres undefined) | > 50000 | 0.14 | 1100 | – | 58000 | 700 | – | 180 | 44.5 | > 50 | 53 | 12 | – | – | – | – | – | –
3 | Nc1ncnc2c1ncn2[C@H]1C=C[C@@H](COP2(=O)OCc3ccccc3O2)O1 (some centres undefined) | 300 | 0.36 | 65 | – | 86000 | 350 | – | 8.4 | 10.3 | > 50 | 1329 | 0.6 | – | – | – | – | – | –
4 | COc1ccc2c(c1)COP(=O)(OCC1CCC(n3cnc4c(N)ncnc43)O1)O2 (centres undefined) | – | 0.64 | 47 | – | 87000 | 160 | – | 732 | 23.4 | > 50 | 1851 | 48 | 3900 | – | – | – | – | –
5 | Nc1ncnc2c1ncn2[C@H]1C=C[C@@H](CO)O1 | 35000 | -0.49 | 30000 | – | 96000 | 50000 | – | 0.6 | – | > 50 | 3 | < 0.6 | – | – | – | – | – | –
6 | OCC1CCC(n2cnc3ncnc(O)c32)O1 (centres undefined) | > 50000 | -1.25 | 3500 | – | 156000 | 4000 | – | 12 | – | > 50 | 44 | 1.8 | – | – | – | – | – | –
7 | Cc1cccc2c1OP(=O)(OCC1CCC(n3cnc4c(N)ncnc43)O1)OC2 (centres undefined) | – | 0.88 | 47 | – | 28000 | 30 | – | 834 | 44.3 | > 50 | 585 | 31.8 | 1180 | – | – | – | – | –
8 | Cc1cccc2c1OP(=O)(OC[C@@H]1C=C[C@H](n3cnc4c(N)ncnc43)O1)OC2 (some centres undefined) | 1240 | 0.63 | 65 | – | 49000 | 190 | – | 9 | 32.3 | > 50 | 746 | 0.588 | – | – | – | – | – | –
9 | Cc1cc(C)c2c(c1)COP(=O)(OC[C@@H]1C=C[C@H](n3cnc4c(N)ncnc43)O1)O2 (some centres undefined) | 1140 | 0.95 | 50 | – | 25000 | 55 | – | 8.4 | 44.7 | > 50 | 494 | 0.6 | – | – | – | – | – | –
10 | Nc1ncnc2c1ncn2C1CCC(COP2(=O)OCc3ccccc3O2)O1 (centres undefined) | – | – | 30 | – | 93000 | 130 | – | 774 | 17 | > 50 | 3096 | 36 | 2860 | 0.59 | – | – | – | –
11 | OC[C@@H]1C=C[C@H](n2cnc3ncnc(O)c32)O1 | > 50000 | -0.89 | 4300 | – | 87000 | > 50000 | – | < 0.6 | – | > 50 | 20 | < 0.6 | – | – | – | – | – | –
12 | Cc1cc(C)c2c(c1)COP(=O)(OCC1CCC(n3cnc4c(N)ncnc43)O1)O2 (centres undefined) | 1140 | 1.35 | 25 | – | 10000 | 25 | – | 618 | 58.2 | > 50 | 383 | 43.8 | – | – | – | – | – | –
13 | COc1ccc2c(c1)COP(=O)(OC[C@@H]1C=C[C@H](n3cnc4c(N)ncnc43)O1)O2 (stereo in doubt; 10b (f)) | – | – | – | – | – | – | – | – | – | – | 932 | – | – | 0.48 | 2830 | 43 | 40000 | 50
14 | COc1ccc2c(c1)COP(=O)(OC[C@@H]1C=C[C@H](n3cnc4c(N)ncnc43)O1)O2 (stereo in doubt; 10b (s)) | – | 0.41 | – | – | 62000 | – | – | – | – | > 50 | 125 | – | – | – | 12800 | 500 | – | 330
15 | COc1ccc2c(c1)COP(=O)(OC[C@@H]1C=C[C@H](n3cnc4c(N)ncnc43)O1)O2 (stereo in doubt; 10b) | – | – | – | – | – | – | – | 8.4 | 14.5 | – | 962 | 0.66 | – | – | 1210 | 80 | 77000 | 65
16 | Cc1cn([C@H]2C=C[C@@H](CO)O2)c(=O)[nH]c1=O [STAVUDINE] | 15000 | – | 180 | 311 | 56000 | 260 | – | – | – | – | – | – | – | – | – | – | – | –
17 | Cc1cn([C@H]2C[C@H](N=[N+]=[N-])[C@@H](CO)O2)c(=O)[nH]c1=O [ZIDOVUDINE] | > 100000 | 0.025 | – | – | > 100000 | 6 | – | – | – | – | – | – | – | – | – | – | – | –
